Several values for one entry are separate records, joined by “and”; a condition that tells them apart may be missing. Identical values can stand only once.
System: Fibroblast
Assay: Multiplex assay against human fibroblast
Assay type: toxicity, cell-based
Outline: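 Compound was added to live cells that had been stained at seeding with Hoechst33342, BioTracker Green Microtubule Cytoskeleton Dye, MitoTracker Red and Annexin V Alexa Fluor 680, and imaging followed on a CQ1 microscope at 37°C and 5% CO2. CellPathfinder machine-learning gating divided cells into Hoechst high-intensity objects or normal cells, normal cells into healthy, pyknosed or fragmented nuclei, and pyknosed cells into mitotic or apoptotic. Tubulin, mitochondrial-mass and membrane-permeability phenotypes are per cents of healthy-nucleus cells.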

[1] = 12 h, 1 µM, compound concentration 1 uM, replicate 1
[2] = 12 h, 1 µM, compound concentration 1 uM, replicate 2
[3] = 12 h, 10 µM, compound concentration 10 uM, replicate 1
[4] = 12 h, 10 µM, compound concentration 10 uM, replicate 2
[5] = 24 h, 1 µM, compound concentration 1 uM, replicate 1
[6] = 24 h, 1 µM, compound concentration 1 uM, replicate 2
[7] = 24 h, 10 µM, compound concentration 10 uM, replicate 1
[8] = 24 h, 10 µM, compound concentration 10 uM, replicate 2
[9] = 48 h, 10 µM, compound concentration 10 uM, replicate 1
[10] = 48 h, 10 µM, compound concentration 10 uM, replicate 2

C[C@@]1(C(=O)Nc2ccc(F)nc2)CCCN1c1nc(Nc2cc(C3CC3)n[nH]2)c2cccn2n1 [BMS-754807]
Population Apoptotic (%) [1]: 63%
Population Fragmented Nuclei (%) [1]: 36%
Population Healthy Nuclei (%) [1]: 50%
Population Hoechst High Intensity Objects (%) [1]: 10%
Population Membrane Permeable-Phenotype (%) [1]: 18%
Population Mitochondria Different-Phenotype (%) [1]: 13%
Population Mitotic Cells (%) [1]: 36%
Population Normal (%) [1]: 89%
Population Pyknosed Nuclei (%) [1]: 13%
Population Tubulin-Different-Phenotype (%) [1]: 69%
Total Cell Count [1]: 257
Population Apoptotic (%) [2]: 66%
Population Fragmented Nuclei (%) [2]: 75%
Population Healthy Nuclei (%) [2]: 16%
Population Hoechst High Intensity Objects (%) [2]: 28%
Population Membrane Permeable-Phenotype (%) [2]: 50%
Population Mitochondria Different-Phenotype (%) [2]: 33%
Population Mitotic Cells (%) [2]: 33%
Population Normal (%) [2]: 71%
Population Pyknosed Nuclei (%) [2]: 8%
Population Tubulin-Different-Phenotype (%) [2]: 66%
Total Cell Count [2]: 52
Population Apoptotic (%) [3]: 63% and 78%
Population Fragmented Nuclei (%) [3]: 22% and 25%
Population Healthy Nuclei (%) [3]: 42%
Population Hoechst High Intensity Objects (%) [3]: 16% and 15%
Population Mitotic Cells (%) [3]: 36% and 21%
Population Normal (%) [3]: 84%
Population Pyknosed Nuclei (%) [3]: 34% and 16%
Total Cell Count [3]: 75 and 165
Population Apoptotic (%) [4]: 80% and 33%
Population Healthy Nuclei (%) [4]: 37% and 58%
Population Hoechst High Intensity Objects (%) [4]: 29% and 13%
Population Membrane Permeable-Phenotype (%) [4]: 17% and 22%
Population Normal (%) [4]: 70% and 86%
Total Cell Count [4]: 87 and 53
Population Apoptotic (%) [5]: 63%
Population Fragmented Nuclei (%) [5]: 27%
Population Healthy Nuclei (%) [5]: 55%
Population Hoechst High Intensity Objects (%) [5]: 9%
Population Membrane Permeable-Phenotype (%) [5]: 10%
Population Mitochondria Different-Phenotype (%) [5]: 26%
Population Mitotic Cells (%) [5]: 36%
Population Normal (%) [5]: 90%
Population Pyknosed Nuclei (%) [5]: 16%
Population Tubulin-Different-Phenotype (%) [5]: 70%
Total Cell Count [5]: 219
Population Apoptotic (%) [6]: 75%
Population Fragmented Nuclei (%) [6]: 65%
Population Healthy Nuclei (%) [6]: 19%
Population Hoechst High Intensity Objects (%) [6]: 40%
Population Membrane Permeable-Phenotype (%) [6]: 40%
Population Mitochondria Different-Phenotype (%) [6]: 40%
Population Mitotic Cells (%) [6]: 25%
Population Normal (%) [6]: 59%
Population Pyknosed Nuclei (%) [6]: 15%
Population Tubulin-Different-Phenotype (%) [6]: 60%
Total Cell Count [6]: 44
Population Apoptotic (%) [7]: 41% and 63%
Population Fragmented Nuclei (%) [7]: 26% and 20%
Population Healthy Nuclei (%) [7]: 53% and 63%
Population Hoechst High Intensity Objects (%) [7]: 21% and 13%
Population Membrane Permeable-Phenotype (%) [7]: 35% and 15%
Population Mitotic Cells (%) [7]: 58% and 36%
Population Normal (%) [7]: 78% and 86%
Population Pyknosed Nuclei (%) [7]: 19% and 15%
Total Cell Count [7]: 80 and 166
Population Apoptotic (%) [8]: 60% and 37%
Population Healthy Nuclei (%) [8]: 28% and 47%
Population Mitochondria Different-Phenotype (%) [8]: 25% and 59%
Population Mitotic Cells (%) [8]: 40% and 62%
Population Normal (%) [8]: 68% and 90%
Total Cell Count [8]: 83 and 51
Population Apoptotic (%) [9]: 92%
Population Fragmented Nuclei (%) [9]: 35%
Population Healthy Nuclei (%) [9]: 39%
Population Hoechst High Intensity Objects (%) [9]: 27%
Population Membrane Permeable-Phenotype (%) [9]: 23%
Population Mitochondria Different-Phenotype (%) [9]: 28%
Population Mitotic Cells (%) [9]: 7%
Population Normal (%) [9]: 72%
Population Pyknosed Nuclei (%) [9]: 24%
Population Tubulin-Different-Phenotype (%) [9]: 85%
Total Cell Count [9]: 73
Population Apoptotic (%) [10]: 70%
Population Fragmented Nuclei (%) [10]: 27%
Population Healthy Nuclei (%) [10]: 56%
Population Hoechst High Intensity Objects (%) [10]: 9%
Population Membrane Permeable-Phenotype (%) [10]: 24%
Population Mitochondria Different-Phenotype (%) [10]: 43%
Population Mitotic Cells (%) [10]: 30%
Population Normal (%) [10]: 90%
Population Pyknosed Nuclei (%) [10]: 15%
Population Tubulin-Different-Phenotype (%) [10]: 100%
Total Cell Count [10]: 72

CNCc1ccc(-c2cc(-c3nc(-c4ccc(S(=O)(=O)C(C)C)cc4)cnc3N)on2)cc1 [BERZOSERTIB]
Population Apoptotic (%) [1]: 45% and 78%
Population Fragmented Nuclei (%) [1]: 22% and 31%
Population Hoechst High Intensity Objects (%) [1]: 63% and 99%
Population Membrane Permeable-Phenotype (%) [1]: 1%
Population Mitochondria Different-Phenotype (%) [1]: 0%
Population Mitotic Cells (%) [1]: 54% and 21%
Population Pyknosed Nuclei (%) [1]: 54% and 63%
Population Apoptotic (%) [2]: 47% and 100%
Population Fragmented Nuclei (%) [2]: 47% and 96%
Population Hoechst High Intensity Objects (%) [2]: 68% and 95%
Population Membrane Permeable-Phenotype (%) [2]: 14% and 0%
Population Mitochondria Different-Phenotype (%) [2]: 4%
Population Tubulin-Different-Phenotype (%) [2]: 0%
Population Apoptotic (%) [3]: 51% and 76%
Population Fragmented Nuclei (%) [3]: 24% and 41%
Population Healthy Nuclei (%) [3]: 21%
Population Hoechst High Intensity Objects (%) [3]: 64% and 99%
Population Membrane Permeable-Phenotype (%) [3]: 5%
Population Mitochondria Different-Phenotype (%) [3]: 1%
Population Mitotic Cells (%) [3]: 48% and 23%
Population Pyknosed Nuclei (%) [3]: 54%
Population Tubulin-Different-Phenotype (%) [3]: 8%
Total Cell Count [3]: 976 and 2548
Population Apoptotic (%) [4]: 48% and 100%
Population Fragmented Nuclei (%) [4]: 54% and 93%
Population Hoechst High Intensity Objects (%) [4]: 69% and 96%
Population Membrane Permeable-Phenotype (%) [4]: 12% and 0%
Population Mitochondria Different-Phenotype (%) [4]: 6% and 0%
Population Tubulin-Different-Phenotype (%) [4]: 3% and 0%
Population Fragmented Nuclei (%) [5]: 66% and 26%
Population Hoechst High Intensity Objects (%) [5]: 99% and 67%
Population Membrane Permeable-Phenotype (%) [5]: 0% and 1%
Population Mitochondria Different-Phenotype (%) [5]: 0%
Population Mitotic Cells (%) [5]: 100% and 57%
Population Pyknosed Nuclei (%) [5]: 33% and 40%
Population Tubulin-Different-Phenotype (%) [5]: 0%
Population Apoptotic (%) [6]: 37% and 100%
Population Fragmented Nuclei (%) [6]: 53% and 94%
Population Hoechst High Intensity Objects (%) [6]: 69% and 96%
Population Membrane Permeable-Phenotype (%) [6]: 25%
Population Mitochondria Different-Phenotype (%) [6]: 12%
Population Fragmented Nuclei (%) [7]: 0% and 19%
Population Hoechst High Intensity Objects (%) [7]: 100% and 68%
Population Membrane Permeable-Phenotype (%) [7]: 0% and 8%
Population Mitochondria Different-Phenotype (%) [7]: 0%
Population Tubulin-Different-Phenotype (%) [7]: 0%
Population Apoptotic (%) [8]: 54%
Population Fragmented Nuclei (%) [8]: 93% and 42%
Population Hoechst High Intensity Objects (%) [8]: 97% and 74%
Population Mitochondria Different-Phenotype (%) [8]: 7%
Population Mitotic Cells (%) [8]: 45%
Population Pyknosed Nuclei (%) [8]: 33%
Population Tubulin-Different-Phenotype (%) [8]: 11%

— ChEMBL document CHEMBL4689842, “EUbOPEN Chemogenomics Library wave 1” (2021)
